# From PubChem BioAssay
# T cruzi growth-1: T. cruzi proliferation inhibition | AID 624255 | actives 5.9% (n = 77,000) | inhibition, % at 8.34 µM | T. cruzi beta-gal in NIH3T3, GalScreen luminescence, 90 h;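 active means mean inhibition above about 93%, with at least 55% of replicates each passing it, limit read from the data, passing the limit was not always enough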
# GASC1 inh: inhibitors of human demethylase GASC-1 KDM4C. Q9H3R0. AID 720574. inhibition, % at 12.5 µM. actives 0.15% (n = 96,000). GST-KDM4C 2-372, H3K9me3 peptide, LANCE TR-FRET;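 active means mean replicate inhibition above about 25%, with at least 55% of replicates also reaching it, limit read from the data, passing the limit was not always enough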
#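 Test system – GST-tagged GASC-1 (JMJD2C) catalytic fragment, aa 2-372 · Medium – HEPES buffer, pH 7.5, plus ascorbate · Reagent – H3K9me3 peptide with Fe(II)/2OG · Compound – one test concentration per compound · Timing – 30 min reaction, 60 min detection, RT · Technique – TR-FRET with Eu antibody and ULight streptavidin, EDTA stop · Read-out basis – inhibition from TR-FRET ratio decrease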
# IDH1 mut inh: inhibitors of human IDH1 R132H; IDH1 R132H reductase, diaphorase/resazurin fluorescence, 60 min; O75874; actives 0.18% (n = 70,000); inhibition, % at 10 µM; in the data active means inhibition above about 34%
# Target sequence (O75874 whole entry R132H): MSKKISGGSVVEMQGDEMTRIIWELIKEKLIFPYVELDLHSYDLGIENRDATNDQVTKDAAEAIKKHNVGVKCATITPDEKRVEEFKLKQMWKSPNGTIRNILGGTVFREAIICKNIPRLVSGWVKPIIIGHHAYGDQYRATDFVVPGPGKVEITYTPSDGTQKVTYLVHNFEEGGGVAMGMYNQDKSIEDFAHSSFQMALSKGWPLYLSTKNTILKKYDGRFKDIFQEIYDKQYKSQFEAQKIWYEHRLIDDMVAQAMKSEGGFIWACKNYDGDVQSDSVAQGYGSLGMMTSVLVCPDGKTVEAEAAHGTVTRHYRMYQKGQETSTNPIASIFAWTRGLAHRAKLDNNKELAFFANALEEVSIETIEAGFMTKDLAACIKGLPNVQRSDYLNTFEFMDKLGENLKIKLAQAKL
# T cruzi growth-2: Trypanosoma cruzi proliferation inhibition. shares compounds with T cruzi growth-1. T. cruzi beta-gal in NIH3T3, GalScreen luminescence, 90 h. inhibition, % at 8.35 µM. actives 72% (n = 5,600). AID 651739;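 active means mean replicate inhibition above about 95% and at least 55% of replicates individually reaching it, limit read from the data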
# T cruzi growth-3: Trypanosoma cruzi proliferation inhibition; shares compounds with T cruzi growth-1; T. cruzi beta-gal in NIH3T3, GalScreen luminescence, 90 h; inhibition, % at 2.09 µM; actives 21% (n = 5,600);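 active means mean inhibition above about 95%, with at least 55% of replicates also reaching it, limit read from the data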
# NIH3T3 tox: kills mouse NIH/3T3 fibroblasts; shares compounds with T cruzi growth-1; NIH/3T3 viability, CellTiter-Glo ATP luminescence, 90 h; cytotoxicity (signal decrease), % at 8.35 µM; actives 14% (n = 5,600); AID 651742;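 active means mean signal decrease across replicates above about 35% based on untreated-well scatter, with enough replicates individually passing, limit read from the data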
# NIH3T3 tox 2: kills mouse NIH/3T3 fibroblasts. AID 651744. NIH/3T3 viability, CellTiter-Glo ATP luminescence, 90 h. actives 56% (n = 5,600). shares compounds with T cruzi growth-1. inhibition, % at 24.9 µM;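 active means mean loss of cell viability signal at or above a set limit, and enough replicates individually reaching it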
# Numbers stand for hits; – = inactive; ? = inconclusive; · = not tested or not shown. Shown is part of a subset that was picked to be rich in hits.
SMILES,T cruzi growth-1,GASC1 inh,IDH1 mut inh,T cruzi growth-2,T cruzi growth-3,NIH3T3 tox,NIH3T3 tox 2
COc1ccc(C)cc1N(CC(=O)Nc1ccc(Br)c(C)c1)S(C)(=O)=O,·,·,–,·,·,·,·
COCC(=O)N1CC[C@@H]2[C@@H](CO)N(C)c3ccc(-c4cccc(F)c4)cc3[C@@H]21,?,–,·,106,–,–,–
Cc1cc(C)c(NC(=O)CN(c2ccc(Oc3ccccc3)cc2)S(C)(=O)=O)c(C)c1,·,·,–,·,·,·,·
O=S(=O)(c1ccccc1)N1CCCCN2[C@H](CO)[C@H](c3ccc(-c4ccccc4)cc3)[C@@H]2C1,104.2,–,·,100.1,–,–,49.0
Cc1noc(C)c1NC(=O)N(C)C[C@H]1OCc2cn(nn2)CCCC(=O)N([C@H](C)CO)C[C@@H]1C,–,·,–,·,·,·,·
COc1ccc(S(=O)(=O)N(C)C[C@@H]2OCCCC[C@@H](C)Oc3ccc(NC(=O)Nc4ccccc4)cc3C(=O)N([C@@H](C)CO)C[C@@H]2C)cc1,–,–,–,·,·,·,·
COc1ccc(CN(C)C[C@H]2Oc3ccc(NS(=O)(=O)c4ccc(C)cc4)cc3CC(=O)N([C@H](C)CO)C[C@H]2C)cc1,115,–,–,108,–,–,?
CC(C)NC(=O)Nc1ccc2c(c1)CC(=O)N([C@@H](C)CO)C[C@@H](C)[C@H](CN(C)Cc1ccc(Oc3ccccc3)cc1)O2,101,–,–,107,–,–,104
COc1ccc(OC)c(CNCc2ccccc2OC)c1,·,·,–,·,·,·,·
O=C(CSc1nc2ccccc2c(=O)n1-c1cccc(Cl)c1)Nc1cccc(Cl)c1,·,·,–,·,·,·,·
C[C@H]1CN([C@@H](C)CO)C(=O)CCCn2nncc2CO[C@@H]1CN(C)Cc1ccc(C(=O)O)cc1,·,–,–,·,·,·,·
C[C@@H]1CN([C@H](C)CO)S(=O)(=O)c2ccc(-c3ccncc3)cc2O[C@@H]1CN(C)Cc1cccnc1,–,·,·,·,·,·,·
C[C@H]1CN([C@@H](C)CO)S(=O)(=O)c2ccc(C#Cc3ccccn3)cc2O[C@H]1CN(C)Cc1ccccc1,113,–,–,109,–,–,–
COc1ccc(O)c(/C=N/NC(=O)c2ccccc2O)c1,·,·,–,·,·,·,·
CN(C)CCCNc1ncnc2c1sc1nc(N3CCOCC3)c3c(c12)CCC3,·,·,–,·,·,·,·
CCOC(=O)c1c(NC(=S)NCc2ccco2)sc2c1CCCCCC2,·,·,–,·,·,·,·
O=C(CCC1COc2ccccc2O1)Nc1ccc(NC(=O)c2ccccc2F)cc1 (stereo not given),·,·,–,·,·,·,·
O=C(Nc1ccccc1F)N1CCCCN2[C@@H](CO)[C@@H](c3ccc(-c4cccnc4)cc3)[C@@H]2C1,–,–,·,·,·,·,·
C[C@H](CO)N1C[C@H](C)[C@H](CN(C)C(=O)NC2CCCCC2)Oc2ncc(C#Cc3cccc(F)c3)cc2C1=O,–,–,·,·,·,·,·
COc1cccc(-c2ccc([C@@H]3[C@H](CO)N4CCCCN(C(=O)c5ccc6c(c5)OCO6)C[C@@H]34)cc2)c1,98,–,·,107,–,–,103
C[C@H](CO)N1C[C@H](C)[C@@H](CN(C)Cc2ccc(C(=O)O)cc2)OCc2cnnn2CCCC1=O,·,–,–,·,·,·,·
CO[C@H]1CN(C)C(=O)c2cc(NS(=O)(=O)c3cccc(F)c3)ccc2OC[C@@H](C)N(Cc2cc(F)ccc2F)C[C@@H]1C,112,–,–,110,–,–,–
N#C[C@@H]1[C@H](c2ccc(C#CCC3CCCC3)cc2)[C@H](CO)N1C(=O)c1ccccn1,–,–,·,·,·,·,·
C[C@@H]1CCCCO[C@H](CN(C)C(=O)Nc2ccc(C(F)(F)F)cc2)[C@H](C)CN([C@H](C)CO)C(=O)c2cc(N(C)C)ccc2O1,–,–,–,·,·,·,·
OC[C@H]1Nc2ccc(-c3cccc(F)c3)cc2[C@H]2[C@@H]1CCN2Cc1ccncc1,106,–,·,104,–,–,92
COc1cccc(NC(=O)CSc2nnc(-c3ccccc3F)n2-c2ccccc2)c1,·,·,–,·,·,·,·
COCc1cn(CC[C@H]2CC[C@@H](NC(=O)CCN3CCCCC3)[C@H](CO)O2)nn1,–,–,–,·,·,·,·
